# Experimental data pooled from the literature.
# Lines come from different studies, so protocols differ.
# Action: inhibitor
# rep main protease: Replicase polyprotein 1ab, main protease (rep, Severe acute respiratory syndrome coronavirus 2, UniProt P0DTD1)
# rep papain-like protease: Replicase polyprotein 1ab, papain-like protease (rep, Severe acute respiratory syndrome coronavirus 2, UniProt P0DTD1)
Structure (SMILES),target,test,system,conditions,inhibition [%]
COc1cc(/C=C/C(=O)CC(=O)/C=C/c2ccc(O)c(OC)c2)ccc1O,rep main protease,"enzyme activity, FRET",,"10 µM, 10 min",> 50
O=C1CC(c2c(O)cccc2O)Oc2cc(O)cc(O)c21 (stereo not drawn),rep main protease,enzyme activity,,20 µM,26.5
O=C(O)Cc1ccc(O)c([N+](=O)[O-])c1,rep main protease,"enzyme activity, FRET",,"10 µM, 10 min",< 25
CC(=O)N[C@H](CCCCN)C(=O)N[C@H](Cc1c[nH]c2ccccc12)C(=O)N[C@H](CO)C(=O)N[C@H](Cc1ccc(O)cc1)C(=O)N[C@H](CCC(N)=O)C(=O)N1CCC[C@@H]1C(=O)N[C@@H](C(=O)N[C@H](Cc1c[nH]c2ccccc12)C(=O)N[C@H](CC(=O)O)C(=O)N[C@H](Cc1c[nH]c2ccccc12)C(=O)N[C@@H](C(=O)N[C@H](Cc1c[nH]c2ccccc12)C(=O)N[C@H](CO)C(=O)N[C@H](CCC(=O)O)C(=O)N[C@H](Cc1c[nH]cn1)C(=O)N[C@H](C)C(=O)N[C@H](CCCNC(=N)N)C(N)=O)[C@H](C)O)[C@H](C)O,rep main protease,"enzyme activity, fluorescence",,140 µM,100
Cn1c(C(=O)Nc2ccc3c(c2)OCCO3)cc2c(=O)n3ccccc3nc21,rep main protease,enzyme activity,,1 µM,31
COc1cccc2c1C(=O)C(C(C)=O)=CC2=O,rep main protease,enzyme activity,,1 µM,94.3
O=c1[nH]c(CCl)nc2sc3c(c12)CCCC3,rep main protease,enzyme activity,,20 µM,29.2
CC1=C2CC(C(=O)N[C@@H]3CN(C(=O)c4cc5ccccc5o4)Cc4nccn4C3)=CN=C2NN1,rep main protease,enzyme activity,,5 µM,11.3
O=C(/C=C/c1ccc(O)c(O)c1)OC1CC(OC(=O)/C=C/c2ccc(O)c(O)c2)(C(=O)O)CC(O)C1O (stereo not drawn),rep main protease,enzyme activity,,10 µM,27.8
Cc1ccc2nc(Cl)c(C=Nc3cc(Br)ccn3)cc2c1,rep papain-like protease,enzyme activity,,100 µM,23.9
CCC(CC)COC(=O)[C@H](C)N[P@](=O)(OC[C@H]1O[C@@](C#N)(c2ccc3c(N)ncnn23)[C@H](O)[C@@H]1O)Oc1ccccc1,"Replicase polyprotein 1ab, polymerase (rep, Severe acute respiratory syndrome coronavirus 2, UniProt P0DTD1)",enzyme activity in cells,HEK-293T,10 µM,87
Cc1cc(NC(=O)c2cc3c(=O)n4cccc(C)c4nc3n2C)ccc1Br,rep main protease,enzyme activity,,10 µM,30
C/N=c1\nc(-c2ccccc2)n(-c2ccccc2)s1,rep main protease,enzyme activity,,0.1 µM,16.4
O=C(O)c1cc(O)c2c(c1)C([C@@H]1c3cc(C(=O)O)cc(O)c3C(=O)c3c(O[C@H]4O[C@H](CO)[C@@H](O)[C@H](O)[C@H]4O)cccc31)c1cccc(O[C@H]3O[C@H](CO)[C@@H](O)[C@H](O)[C@H]3O)c1C2=O (stereo partly drawn),rep main protease,enzyme activity,,20 µM,103
CCOC(=O)COc1cc(C)cc2c1C(=O)C=CC2=O,rep main protease,enzyme activity,,0.1 µM,29.6
O=c1cc(-c2ccccc2)oc2cc(O)c(O)c(O)c12,rep main protease,enzyme activity,,10 µM,87
COCOc1cc(C)cc2c1C(=O)C=CC2=O,rep main protease,enzyme activity,,1 µM,4.6
O=C1NCc2c1cccc2C(=O)N[C@H](CNC(=O)c1ccnc2[nH]ncc12)c1ccccc1,rep main protease,enzyme activity,,5 µM,10
CC1=CC(=O)c2c(O)cccc2C1=O,rep main protease,enzyme activity,,10 µM,7.7
CN1CCc2cccc3c2[C@H]1Cc1ccc(O)c(O)c1-3,rep main protease,enzyme activity,,20 µM,-23
Cc1ccc2nc(Cl)c(/C=N/NC(=O)c3ccncc3)cc2c1,rep papain-like protease,enzyme activity,,10 µM,9.2
C[C@@H]1O[C@@H](OC[C@H]2O[C@@H](OCCc3ccc(O)c(O)c3)[C@H](OC(=O)/C=C/c3ccc(O)c(O)c3)[C@@H](O)[C@@H]2O)[C@H](O)[C@H](O)[C@H]1O,rep papain-like protease,enzyme activity,,50 µM,2.5
CN(C(=O)[C@H](Cc1ccccc1)NC(=O)[C@@H](NC(=O)OCc1ccccc1)C(C)(C)C)N(C#N)CCC(N)=O,rep main protease,"enzyme activity, fluorescence",,"50 µM, pH 7.2",100
CCC(=O)Oc1cccc2c1C(=O)C=CC2=O,rep main protease,enzyme activity,,1 µM,96.5
O=C(Oc1cc(Cl)cc([N+](=O)[O-])c1)c1cccc2[nH]ccc12,rep main protease,"enzyme activity, fluorescence",,"10 µM, pH 7.2",1
Cc1cccn2c(=O)c3cc(C(=O)Nc4ccc(N(C)C)cc4)n(C)c3nc12,rep main protease,enzyme activity,,1 µM,3.5
O=c1c(O)c(-c2cc(O)c(O)c(O)c2)oc2cc(O)ccc12,rep main protease,enzyme activity,,10 µM,62.5
CCc1ccc(NC(=O)c2cc3c(=O)n4ccccc4nc3n2C)cc1,rep main protease,enzyme activity,,10 µM,28
COc1c(O)cc(O)c2c(=O)cc(-c3ccccc3)oc12,rep papain-like protease,enzyme activity,,50 µM,52
COc1cc(C[C@@H](C)[C@@H](C)Cc2cc(O)c(OC)c(OC)c2)cc(O)c1OC,rep papain-like protease,"enzyme activity, FRET",,8 µM,51.4
O=C(Oc1cncc(Br)c1)c1cccc2[nH]ccc12,rep main protease,"enzyme activity, fluorescence",,"10 µM, pH 7.2",100
Cn1cc2c(n1)c(=O)n(Cc1ccc(F)cc1)c1nn(Cc3ccccc3)c(=O)n21,rep main protease,enzyme activity,,20 µM,14.9
O=C1C=CC(=O)c2ccccc21,rep main protease,enzyme activity,,0.1 µM,25
Oc1ccc(/C=C/c2cc(O)cc(O)c2)cc1,rep main protease,"enzyme activity, FRET",,"10 µM, 10 min",> 50
O=C(CSc1nnc2c(n1)[nH]c1ccccc12)Nc1cccc(S(=O)(=O)N2CCOCC2)c1,rep main protease,enzyme activity,,100 µg/mL,0
CCn1nc2n(Cc3ccc(F)cc3)c(=O)c3nn(C)cc3n2c1=O,rep main protease,enzyme activity,,20 µM,15.5
O=c1cc(-c2ccc(O)cc2)oc2cc(O)c(O)c(O)c12,rep main protease,enzyme activity,,100 µM,102
CC(=O)Nc1ccc(-c2cnc(/N=C\c3cc4ccccc4nc3Cl)s2)cc1,rep papain-like protease,enzyme activity,,100 µM,97.2
NC(=O)CSc1nnc2c3ccccc3nc(-c3ccc(F)cc3)n12,rep main protease,enzyme activity,,20 µM,20.1
Cc1ccc(NC(=O)c2cc3c(=O)n4cccc(C)c4nc3n2C)cc1Cl,rep main protease,enzyme activity,,1 mM,75
O=C(NC[C@H](NC(=O)c1cn[nH]c1-c1ccccn1)c1ccc2ccccc2c1)c1cn[nH]c1,rep main protease,enzyme activity,,5 µM,10.7
O=C(NCc1cccnc1)Nc1csc([N+](=O)[O-])c1,rep main protease,enzyme activity,,20 µM,4.45
